From PMC10828771 (Haematologica, 2023) come the findings set out here.

For this test, the system named is OPM-2 cells. Description: Apoptosis and necroptosis inhibition assays. The test is classed as cell-based, human. The essentials:
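OPM-2 cells at 250,000 cells/mL pre-incubated 1 h at 37°C in medium containing pan-caspase inhibitor Z-VAD-FMK, necroptosis inhibitor necrostatin-1s, or DMSO. Washed (PBS for Z-VAD-FMK arm), then cultured 72 h with test compound or DMSO. Viability by Zombie-aqua staining and flow cytometry. Z-VAD-FMK arm: mean ± SD of 3 independent experiments.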

Residues, ends and D or L forms follow the SMILES beside them. *: point of attachment. Cbz = O=C(OCc1ccccc1)*; CH2F = FC*

In the case of `CN1C(=O)NC(Cc2c[nH]c3c(Cl)cccc23)C1=O` (centres unmarked) [Necrostatin-1s], the “effect of pretreatment on OSU-13-mediated cell death” value (100 μM necrostatin-1s 1 h, then 1 μM OSU-13 72 h) is listed as “no measurable effect”.
As for `COC(=O)C[C@H](NC(=O)[C@H](C)NC(=O)[C@@H](NC(=O)OCc1ccccc1)C(C)C)C(=O)CF` [Z-VAD-FMK] (Cbz-Val-Ala-Asp(OMe)-CH2F), under “100 mM Z-VAD-FMK 1 h, then 1 mM OSU-13 72 h”, the “decrease of OSU-13-mediated cell death by pretreatment” value stood at 20±6.7%.
